Measured values reported in ChEMBL document CHEMBL2169794, “Induction of apoptosis by 3-amino-6-(3-aminopropyl)-5,6-dihydro-5,11-dioxo-11H-indeno[1,2-c]isoquinoline via modulation of MAPKs (p38 and c-Jun N-terminal kinase) and c-Myc in HL-60 human leukemia cells” (J Nat Prod, 2012).
Activity calls are given as the source filed them. The calls are words filed in the database; no cut-off is given here.

What was measured:
[1] = tested on: HL-60; experiment: Induction of apoptosis in human HL60 cells assessed as early apoptotic cells level at 2 uM incubated for 24 hrs by annexinV/7-AAD double staining based flow cytometry (reference value: 3.68%); type: functional
[2] = tested on: HL-60; experiment: Induction of apoptosis in human HL60 cells assessed as viable cells level at 2 uM incubated for 24 hrs by annexinV/7-AAD double staining based flow cytometry (reference value: 92.44%); type: functional
[3] = tested on: HL-60; experiment: Induction of apoptosis in human HL60 cells assessed as viable cells level at 1 uM incubated for 24 hrs by annexinV/7-AAD double staining based flow cytometry (reference value: 92.44%); type: functional
[4] = tested on: HL-60; experiment: Cell cycle arrest in human HL60 cells assessed as accumulation at subG0/G1 phase at 1 uM by NIM-DAPI staining based flow cytometry (reference value: 2.8 +/- 0.8%); type: functional
[5] = tested on: HL-60; experiment: Cell cycle arrest in human HL60 cells assessed as accumulation at subG0/G1 phase at 0.5 uM by NIM-DAPI staining based flow cytometry (reference value: 2.8 +/- 0.8%); type: functional
[6] = tested on: HL-60; experiment: Cell cycle arrest in human HL60 cells assessed as accumulation at subG0/G1 phase at 0.25 uM by NIM-DAPI staining based flow cytometry (reference value: 2.8 +/- 0.8%); type: functional
[7] = tested on: HL-60; experiment: Cell cycle arrest in human HL60 cells assessed as accumulation at subG0/G1 phase at 0.125 uM by NIM-DAPI staining based flow cytometry (reference value: 2.8 +/- 0.8%); type: functional
[8] = tested on: HL-60; experiment: Cell cycle arrest in human HL60 cells assessed as accumulation at subG0/G1 phase at 0.0625 uM by NIM-DAPI staining based flow cytometry (reference value: 2.8 +/- 0.8%); type: functional
[9] = tested on: HL-60; experiment: Cell cycle arrest in human HL60 cells assessed as accumulation at G2/M phase at 0.5 uM by NIM-DAPI staining based flow cytometry (reference value: 13.2 +/- 2.8%); type: functional
[10] = tested on: HL-60; experiment: Cell cycle arrest in human HL60 cells assessed as accumulation at G2/M phase at 0.25 uM by NIM-DAPI staining based flow cytometry (reference value: 13.2 +/- 2.8%); type: functional
[11] = tested on: HL-60; experiment: Cell cycle arrest in human HL60 cells assessed as accumulation at G2/M phase at 0.125 uM by NIM-DAPI staining based flow cytometry (reference value: 13.2 +/- 2.8%); type: functional
[12] = tested on: HL-60; experiment: Antiproliferative activity against human HL60 cells after 96 hrs by MTT assay; type: functional, cell-based; settings: HL-60, 96 h
Procedure, shortened: (§1)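 HL-60 cells seeded at 2×10^4 per well, treated after 24 h with serial dilutions (0.0625-1 µM) for 24, 48, 72 or 96 h; DMSO 0.1% vehicle control. MTT added (final 500 µg/mL) for 4 h, formazan dissolved in DMSO, OD at 540 nm. Inhibition calculated relative to vehicle control after subtracting time-zero reading; IC50 by curve fitting; n = 6 per group.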

[13] = tested on: HL-60; experiment: Antiproliferative activity against human HL60 cells after 72 hrs by MTT assay; type: functional, cell-based; settings: HL-60, 72 h; procedure, shortened: as §1
[14] = tested on: HL-60; experiment: Antiproliferative activity against human HL60 cells after 48 hrs by MTT assay; type: functional, cell-based; settings: HL-60, 48 h; procedure, shortened: as §1
[15] = tested on: HL-60; experiment: Reduction in mitochondrial transmembrane electric potential in human HL60 cells 1 uM incubated for 96 hrs by DiOC6(3) dye staining based flow cytometry; type: functional, cell-based
Procedure, shortened: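 HL-60 cells given DMSO vehicle or 1 µM test agent for 96 h, then loaded with 100 nM DiOC6(3) for 30 min at 37 °C. After washing and resuspension in PBS, the cells were read at once by flow cytometry in FL-1.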

[16] = tested on: HL-60; experiment: Antiproliferative activity against human HL60 cells after 24 hrs by MTT assay; type: functional, cell-based; settings: HL-60, 24 h; procedure, shortened: as §1
[17] = tested on: HL-60; experiment: Cell cycle arrest in human HL60 cells assessed as accumulation at G2/M phase at 0.0625 uM by NIM-DAPI staining based flow cytometry (reference value: 13.2 +/- 2.8%); type: functional
[18] = tested on: HL-60; experiment: Induction of apoptosis assessed as increase in caspase 3/7 enzyme activity in human HL60 cells at 1 uM incubated for 24 to 72 hrs by luminometry relative to untreated control; type: functional
Procedure, shortened: (§2)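 HL-60 cells treated with serial dilutions in 96-well plates for 24, 48 and 72 h. Luminogenic caspase-3/7, caspase-8 or caspase-9 substrate reagent added for 3 h at room temperature, then luminescence read. Results are expressed as fold over DMSO vehicle control.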

[19] = tested on: HL-60; experiment: Down regulation of c-Myc protein expression in human HL60 cells at 1 uM after 2 hrs by Western blot method; type: functional, cell-based
Procedure, shortened: (§3)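 HL-60 cells exposed to 1 µM test agent for the indicated times, then lysed. 15 µg protein run on 12% SDS-PAGE, blotted to PVDF, probed overnight at 4 °C with antibodies to phospho- or total ERK1/2, p38 (Thr180/Tyr182), SAPK/JNK (Thr183/Tyr185) or c-Myc. HRP secondary, chemiluminescent read-out.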

[20] = molecular target: MAP kinase p38 (Homo sapiens) (UniProt O15264+Q15759+Q16539+P53778); experiment: Induction of p38 MAPK phosphorylation in human HL60 cells at 1 uM incubated for 1 to 24 hrs by Western blot method; type: cell-based; settings: HL-60; procedure, shortened: as §3
[21] = molecular target: c-Jun N-terminal kinase, JNK (Homo sapiens) (UniProt P45983+P53779+P45984); experiment: Induction of JNK phosphorylation in human HL60 cells at 1 uM incubated for 1 to 24 hrs by Western blot method; type: cell-based; settings: HL-60; procedure, shortened: as §3
[22] = tested on: HL-60; experiment: Effect on total p38MAPK protein expression in human HL60 cells at 1 uM incubated for 1 to 24 hrs by Western blot method; type: functional, cell-based; procedure, shortened: as §3
[23] = tested on: HL-60; experiment: Effect on total SAPK/JNK protein expression in human HL60 cells at 1 uM incubated for 1 to 24 hrs by Western blot method; type: functional, cell-based; procedure, shortened: as §3
[24] = tested on: HL-60; experiment: Effect on total ERK1/2 protein expression in human HL60 cells at 1 uM incubated for 1 to 24 hrs by Western blot method; type: functional, cell-based; procedure, shortened: as §3
[25] = tested on: HL-60; experiment: Induction of apoptosis assessed as increase in caspase 8 enzyme activity in human HL60 cells at 1 uM incubated for 24 to 72 hrs by luminometry relative to untreated control; type: functional, cell-based; procedure, shortened: as §2
[26] = tested on: HL-60; experiment: Induction of apoptosis assessed as increase in caspase 9 enzyme activity in human HL60 cells at 1 uM incubated for 24 to 72 hrs by luminometry relative to untreated control; type: functional; procedure, shortened: as §2
[27] = tested on: HL-60; experiment: Induction of cleaved caspase 7 expression in human HL60 cells at 0.25 to 2 uM incubated for 24 hrs by Western blotting method; type: functional, cell-based
Procedure, shortened: (§4)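 HL-60 cells exposed for 24 h to the stated concentrations and lysed; protein measured by Bradford. Lysate (15 µg) run on 12% SDS-PAGE and transferred to PVDF. Blocked in 5% milk/TBST for 1 h, primary antibody overnight at 4 °C, HRP secondary for 2 h at room temperature, chemiluminescent detection.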

[28] = tested on: HL-60; experiment: Induction of cleaved caspase 3 expression in human HL60 cells at 0.25 to 2 uM incubated for 24 hrs by Western blotting method; type: functional, cell-based; procedure, shortened: as §4
[29] = tested on: HL-60; experiment: Induction of PARP cleavage in human HL60 cells 2 uM incubated for 24 hrs by Western blot method; type: functional, cell-based; procedure, shortened: as §4
[30] = tested on: HL-60; experiment: Induction of PARP cleavage in human HL60 cells 1 uM incubated for 24 hrs by Western blot method; type: functional, cell-based; procedure, shortened: as §4
[31] = tested on: HL-60; experiment: Induction of apoptosis in human HL60 cells assessed as necrotic cells level at 2 uM incubated for 24 hrs by annexinV/7-AAD double staining based flow cytometry (reference value: 3.45%); type: functional
[32] = tested on: HL-60; experiment: Induction of apoptosis in human HL60 cells assessed as necrotic cells level at 1 uM incubated for 24 hrs by annexinV/7-AAD double staining based flow cytometry (reference value: 3.45%); type: functional
[33] = tested on: HL-60; experiment: Induction of apoptosis in human HL60 cells assessed as late apoptotic cells level at 2 uM incubated for 24 hrs by annexinV/7-AAD double staining based flow cytometry (reference value: 0.43%); type: functional
[34] = tested on: HL-60; experiment: Induction of apoptosis in human HL60 cells assessed as late apoptotic cells level at 1 uM incubated for 24 hrs by annexinV/7-AAD double staining based flow cytometry (reference value: 0.43%); type: functional
[35] = tested on: HL-60; experiment: Induction of apoptosis in human HL60 cells assessed as early apoptotic cells level at 1 uM incubated for 24 hrs by annexinV/7-AAD double staining based flow cytometry (reference value: 3.68%); type: functional

IC50 [12]: 86 nM
IC50 [13]: 150 nM
IC50 [14]: 350 nM
IC50 [16]: 800 nM
Activity [20]: Active
Activity [21]: Active
Structure (SMILES): Cl.Cl.NCCCn1c2c(c3ccc(N)cc3c1=O)C(=O)c1ccccc1-2
Activity [1]: 51.56%
Activity [2]: 37.6%
Activity [3]: 57.62%
Activity [4]: 26.5%
Activity [5]: 11.1%
Activity [6]: 6.1%
Activity [7]: 6%
Activity [8]: 4.6%
Activity [9]: 27.6%
Activity [10]: 45%
Activity [11]: 39.6%
Activity [15]: Active
Activity [17]: 22%
fold change (FC) [18]: 12.6
Activity [19]: Active
Activity [22]: inactive
Activity [23]: inactive
Activity [24]: inactive
Activity [25]: inactive
fold change (FC) [26]: 7.8
Activity [27]: Active
Activity [28]: Active
Activity [29]: Active
Activity [30]: Active
Activity [31]: 4.57%
Activity [32]: 2.99%
Activity [33]: 6.27%
Activity [34]: 5.21%
Activity [35]: 34.18%
